For assay [1], the target named is Delta-type opioid receptor (Mus musculus) (UniProt P32300). The experiment in a line: Activity at delta opioid receptor by mouse vas deferens assay. Type of assay: functional, tissue-based. The settings on record: filed as partial agonist. The procedure, abridged: (§1)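 Isolated mouse vas deferens was field-stimulated with supramaximal bipolar rectangular pulses. Agonism was read as inhibition of the electrically evoked twitch, referenced to deltorphin C. IC50 came from dose-response curves over at least six experiments on fresh tissue.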
Sequence of Delta-type opioid receptor (Mus musculus) (P32300 whole entry): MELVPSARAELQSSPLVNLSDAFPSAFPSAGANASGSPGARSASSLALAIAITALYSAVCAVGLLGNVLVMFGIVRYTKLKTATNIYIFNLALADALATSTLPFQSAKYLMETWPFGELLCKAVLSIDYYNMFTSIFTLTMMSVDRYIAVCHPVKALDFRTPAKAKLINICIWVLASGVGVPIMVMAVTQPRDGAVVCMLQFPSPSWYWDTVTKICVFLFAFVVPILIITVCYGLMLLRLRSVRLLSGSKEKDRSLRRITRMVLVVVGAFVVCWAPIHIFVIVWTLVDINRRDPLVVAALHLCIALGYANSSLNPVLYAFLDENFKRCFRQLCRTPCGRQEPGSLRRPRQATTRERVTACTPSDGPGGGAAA

A further assay has as its target Mu-type opioid receptor (Cavia porcellus, UniProt P97266). Put plainly: Agonist activity at mu opioid receptor by guinea pig ileum assay. It is filed as functional, tissue-based. Summed up: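 Myenteric plexus–longitudinal muscle from male guinea pig ileum was field-stimulated with supramaximal bipolar rectangular pulses. Agonism was read as inhibition of the electrically evoked twitch, referenced to dermorphin. IC50 came from dose-response curves over at least six experiments on fresh tissue.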

Assay [2] has as its target Delta-type opioid receptor (Mus musculus, UniProt P32300). The experiment in a line: (§2) Agonist activity at delta opioid receptor by mouse vas deferens assay. Type of assay: functional, tissue-based. Summed up:
as §1

For assay [3], the target named is Delta-type opioid receptor (Mus musculus) (UniProt P32300). The assay is described as §2. Type of assay: functional, tissue-based. The procedure, abridged:
as §1

The target of assay [4] is Opioid receptors; mu & delta (Homo sapiens) (UniProt P41143+P35372). Put plainly: Selectivity for delta opioid receptor over mu opioid receptor. It is filed as protein assay. The procedure, abridged:
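Non-specific binding was set with 2 μM unlabeled peptide. Five to eight peptide doses were run in duplicate, with independent repeats on different preparations. Samples were filtered on 0.1% polyethylenimine-soaked glass fiber filters and washed thrice with ice-cold buffered BSA. Ki was derived by Cheng–Prusoff.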

The source of these data is ChEMBL document CHEMBL1138032, “New 2',6'-dimethyl-L-tyrosine (Dmt) opioid peptidomimetics based on the Aba-Gly scaffold. Development of unique mu-opioid receptor ligands” (J Med Chem, 2006).

Square brackets hold non-standard residues; d marks the D form. Peptide text beside a SMILES is read from it. * marks the point of attachment. Dmt = Cc1cc(O)cc(C)c1C[C@H](N)C(=O)O; Tic = O=C(O)[C@@H]1Cc2ccccc2CN1; NHBn = c1ccc(CN*)cc1; NHPh = c1ccc(N*)cc1

In general, IC50 refers to the concentration that gives 50% inhibition. A low value points to higher potency.

Sequence of Mu-type opioid receptor (P97266 whole entry): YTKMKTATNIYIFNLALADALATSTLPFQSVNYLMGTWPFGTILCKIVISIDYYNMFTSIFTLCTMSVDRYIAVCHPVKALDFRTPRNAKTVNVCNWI
Sequence of Delta-type opioid receptor (P32300 whole entry): as the sequence (P32300 whole entry) above
Sequence of Opioid receptors; mu & delta (Homo sapiens) (P35372 whole entry, looked up): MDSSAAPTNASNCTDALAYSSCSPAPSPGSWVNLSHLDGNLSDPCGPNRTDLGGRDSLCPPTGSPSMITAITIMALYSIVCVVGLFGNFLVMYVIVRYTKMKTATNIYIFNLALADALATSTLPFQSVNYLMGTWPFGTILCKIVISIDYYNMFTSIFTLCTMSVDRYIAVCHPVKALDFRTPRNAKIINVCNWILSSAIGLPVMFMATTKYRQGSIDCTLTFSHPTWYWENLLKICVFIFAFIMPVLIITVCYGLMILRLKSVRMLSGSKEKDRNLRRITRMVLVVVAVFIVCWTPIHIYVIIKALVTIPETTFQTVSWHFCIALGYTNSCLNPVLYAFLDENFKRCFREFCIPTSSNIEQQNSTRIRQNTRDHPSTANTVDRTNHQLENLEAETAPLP
Sequence of Opioid receptors; mu & delta (Homo sapiens) (P41143 whole entry, looked up): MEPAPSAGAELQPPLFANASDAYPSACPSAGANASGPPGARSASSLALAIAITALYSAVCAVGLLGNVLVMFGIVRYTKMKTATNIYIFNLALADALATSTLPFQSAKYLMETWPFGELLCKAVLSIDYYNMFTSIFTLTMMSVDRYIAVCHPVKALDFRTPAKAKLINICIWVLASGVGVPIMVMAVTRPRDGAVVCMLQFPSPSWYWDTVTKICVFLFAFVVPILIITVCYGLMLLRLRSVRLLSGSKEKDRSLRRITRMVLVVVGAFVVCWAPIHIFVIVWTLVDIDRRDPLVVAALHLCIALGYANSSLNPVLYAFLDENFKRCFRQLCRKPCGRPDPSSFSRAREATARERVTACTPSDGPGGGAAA

Turning to `Cc1cc(O)cc(C)c1C[C@H](N)C(=O)N[C@H]1Cc2ccccc2CN(CC(=O)Nc2ccccc2)C1=O`, the Activity entry in assay [1] is “Partial agonist”. For the same compound, the figures for the half-maximal inhibitory concentration (IC50) (at Mu-type opioid receptor; in assay [2]) were 95 nM and 650 nM, respectively. In addition, the %max in assay [3] amounted to 40%.
Take `Cc1cc(O)cc(C)c1C[C@H](N)C(=O)N1Cc2ccccc2C[C@H]1C(=O)NCC(=O)NCc1ccccc1` (H-[Dmt]-[Tic]-Gly-NHBn): the half-inhibitory concentration (IC50) at Mu-type opioid receptor amounted to 2.69 nM. Further, the Selectivity ratio in assay [4] is 5.3.
For the compound `Cc1cc(O)cc(C)c1C[C@H](N)C(=O)N[C@H]1Cc2ccccc2CN(Cc2nc3ccccc3[nH]2)C1=O`, in assay [1], the Activity entry was “Partial agonist”. For the same compound, the figures for the IC50 (on Mu-type opioid receptor; in assay [2]) were 231 nM and 2700 nM, respectively. Moreover, in assay [3], the %max is 40%.
`Cc1cc(O)cc(C)c1C[C@H](N)C(=O)N[C@H]1Cc2ccccc2CN(CC(=O)NCc2ccccc2)C1=O`: the IC50 on Mu-type opioid receptor is 51 nM; in assay [2], 830 nM.
With `Cc1cc(O)cc(C)c1C[C@H](N)C(=O)N1Cc2ccccc2C[C@H]1C(=O)NCC(=O)Nc1ccccc1` (H-[Dmt]-[Tic]-Gly-NHPh), the concentration for half-maximal inhibition (IC50) at Mu-type opioid receptor amounted to 2.57 nM; in assay [2], 3.02 nM. In assay [4], the Selectivity ratio turned out to be 3.6.
